Fewer inactive variants are shown than the library holds.
B1: tRNA (parent)
chain: GUUCCGUUGGCGUAAUGGUAACGCGUCUCCCUCCUAAGGAGAAGACUGCGGGUUCGAGUCCCGUACGGAACG

Variants of: B1
Experiment: yeast fitness relative to wild type (ratio to wild type); higher = fitter; tRNA-Arg(CCU), competitive growth, 37 C, YPD
Summary of the method: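 Variants of the tRNA-Arg(CCU) gene, chemically synthesised with a 3% per-site mutation rate at 69 sites, were placed at the native genomic locus in Saccharomyces cerevisiae. The pooled strains were competed in YPD at 37°C for 24 hours in six parallel replicates. Gene amplicons from the start population and from each end population were read by 100-nucleotide paired-end sequencing. Darwinian fitness relative to wild type came from changes in genotype frequencies; genotypes needed ≥ 100 starting reads, and estimates < 0.5 were set to 0.5.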

Going from GUUCGGUUGGCGUAAUGGUAACGCGUCUCCCACCUAAGGAGAAGACUGCGGGUUCAAGUCCCGUACGGAACG [C5G U32A G56A] to GUUCGGUUGGCGUAAUGGUAACGCGUCUCCCUCCUAAGGAGAAGACUGCGCGUUGGUGUCCCGUAUGGAACG [C5G G51C C55G A57U C66U], the yeast fitness falls from 0.634 to ≤ 0.5.

GUUCUGUUGGCGUUAUGGUAACGCGUCUCCCUGCUAAGGAGAAGAUUGCGGGUUCGAGUCCCGUACGGCACG [C5U A14U C33G C46U A69C] and GUUCGGCUGGUGUAAUGGUAACGCAUCUCCCUCCUAAGGAGAAGACUGCGGGUUCGAGUCCCGUACGGAACG [C5G U7C C11U G25A] cannot be ordered by yeast fitness: ≤ 0.5 for the first, ≤ 0.5 for the second.

Compared with GUUCGGUUGGCGCAAUGGUACCGCGUCUCCCUCCUAAGGAGAAGACUGCGGGUUCGUGUCCCGUUCGCAACG [C5G U13C A21C A57U A65U G68C], GUUCGGUUGGCGUAAUGGUAACGCGUCUCCCUCCUAAGGAGAAGACUGCGAGUUCGAGUCCCGUACGGUACG [C5G G51A A69U] is higher in yeast fitness: ≤ 0.5 for the first, 0.528 for the second.

Compared with GUUCGGUUGGCGUAAUGGUAACGCGUCUCCCUCCUAAGGAGAAGACUACGGGUUCGAGUCCCGUACGGAACG [C5G G48A], GUUCUGUUGGCGUCAUGGCAACGCGUCUCCCUCCUAAGGAGAAGACUGCGGGUUCGAGUCCCGUACGGAACG [C5U A14C U19C] is lower in yeast fitness: 0.978 for the first, 0.528 for the second.

Compared with GUUCGGUUGGCGUAACGGUAACGCGUCUCCUUCCUAAGGAGAAGACUGCGGGUUCGAGUCCCGUACGGAACG [C5G U16C C31U], GUUCUGUUGGCGUGAUGGUAACGCGUCUCCCUCCUAAGGAGAAGACUGCGAGUUCGAGUCCCGUCCGGAACG [C5U A14G G51A A65C] is lower in yeast fitness: 0.627 for the first, ≤ 0.5 for the second.

GUUCGGUUGGCGUAAUGGUAACGCGACUCCCUCCUCAGGAGAAGACUGCGGGUUCGAGUCUCGUACGGAACG [C5G U26A A36C C61U] and GUUCGGUUGGCGUAAAGGGCACGCGUUUUUCUCCUAAGGAGAAGACUGCGGGUUCGAGUCCCGUACGGAGCG [C5G U16A U19G A20C C27U C29U C30U A70G] cannot be ordered by yeast fitness: ≤ 0.5 for the first, ≤ 0.5 for the second.

Going from GUUCGGUUGGCGUAAUGGUAACGCCUCUCCCUCCUAAGGAGAAGACUGCGGGUUCGAGUCCUGUACGGAACG [C5G G25C C62U] to GUUCGGUUGGCGUAAUGGUAACGCGUCACCCUCCUAAGGAGAAGACUGCGGGUUGGAGUCCCGUACGGAACG [C5G U28A C55G], the yeast fitness falls from 0.721 to ≤ 0.5.

GUUCUGUUGGCGUGAUGGUAACGCGUCUCCCUCCUAAGGAGAAGACUGCCGGUUUGGGUCCCGUAUGGAACG [C5U A14G G50C C55U A57G C66U] and GUUCGGUUGGCGUAAUGGUAACGCGGCUCCCUCGUAAGGCGAAGAUUGCGGGUUCGAGUCCCGUACGGAACG [C5G U26G C34G A40C C46U] cannot be ordered by yeast fitness: ≤ 0.5 for the first, ≤ 0.5 for the second.

Compared with GUUCUGUUGGCGUCAUGGUAACGCGUCUCCCUCCUAAGGAGUAGACUGCGGGUUCGAGUCCCGUACGGAACG [C5U A14C A42U], GUUCGGUUGGCGUAAUGGUAACGCGUCUCCCUCCUAAGGAGAAGACUGCGGGUUCGAGACCCGUACGGAACG [C5G U59A] is higher in yeast fitness: ≤ 0.5 for the first, 0.896 for the second.

GUUCUGUUGGCGUGAUGGUAUCGCGUCUCCCUCCUAAGGAGAAGACUGCGGGUUCCAGUCCCGUACGCAACG [C5U A14G A21U G56C G68C] and GUUCGGCUGACGUAAUGGUAACGCGUCUGCCUCCUAAGGAGAAGACUGCGGGUUCGAGUCCCGUACGGAACG [C5G U7C G10A C29G] cannot be ordered by yeast fitness: ≤ 0.5 for the first, ≤ 0.5 for the second.

Going from GUUCGGUUGGCGUAAUGGUAACGCGUCUCCCUCCUAAGCAGAAGACUGCGGGUUCGAGUCCCGUACGGUACG [C5G G39C A69U] to GUUCGGUUGGCGUAACGGUGACGCGUCUCCCUCCUAAGGAGAAGACUGCGGGUUCGAGUCCCGUACGGAUCG [C5G U16C A20G A70U], the yeast fitness falls from 0.538 to ≤ 0.5.

Compared with GUUCGGAUGGCGUAAUGGUAACGCGUCUCCCUCCUAAGGAGAAGACUGCGGGUUCGAGUCCCGUACGGAACG [C5G U7A], GUUCGGGUGGCGUAAUGGUAACGCGUCUCCCUCCUAAGGAGAAGACUGCGGGUUCGAGUCCCGUACGGAACG [C5G U7G] is lower in yeast fitness: 0.792 for the first, 0.564 for the second.

GUUCUGUUGGCGUCAUGGUAACGCGUCUCCCUCCUAAGGAGAAGAAUGCGGGUUCGAGUCCCCUACGGUACG [C5U A14C C46A G63C A69U] and GUUCGGUUGGCGUAAUGGUAACGCGUCUCCCUCCUAAGGAGAAGACUGCGAGUUCGAGUCCCGUACGCAACG [C5G G51A G68C] cannot be ordered by yeast fitness: ≤ 0.5 for the first, ≤ 0.5 for the second.

Compared with GUUCGGUUGGCGUAAUGGUAACGCCUCUCCCUCCUAAGGAGAAGACUGCGGGUUCGAGUCCCGUACGGAACG [C5G G25C], GUUCGGUUGGCGUAAUGGUAACGCGUCACCCUCCUAAGGCGAAGACUGCGGGUUCGAGUCCCGUACGGAACG [C5G U28A A40C] is lower in yeast fitness: 1.06 for the first, 0.581 for the second.

GUUCGGUUGGCGUAAUGGUAACGCGUCGCCCUCCUAACGAGAAGACUGCGGGUUCGAGUCCCGUACGGAACG [C5G U28G G38C] and GUUCGGUAGGCGUAAUGGUAACGCGUCUCCCUCCUAAGGAGCAGACUCCGGGUUCGAGUCCCGUACGGAACG [C5G U8A A42C G48C] cannot be ordered by yeast fitness: ≤ 0.5 for the first, ≤ 0.5 for the second.

Compared with GUUCGGUUGGCGCAAUGGUAAGUCGUCUGCCUCCUAAGGAGAAGCCUGCGGGUUCGAGUCCCGUACGCGACG [C5G U13C C22G G23U C29G A45C G68C A69G], GUUCGGUUGGCGUAAUGGUAACGCGUCUCCCUCCUAAGGAGAAGACUGCGGGUUCGAGUCCCGGACGGAACG [C5G U64G] is higher in yeast fitness: 0.531 for the first, 0.86 for the second.

Compared with GUUCGGGUGGCGUAAUGGUAACCCGUCUCCUUCCUAAGGAGAAGACUGUGGGUUCGAGUCCCGUACGGAACG [C5G U7G G23C C31U C49U], GUUCGGUUGGCGUAAUGGUAACGCGUCUCCCUCCUAAGGAGAAGACUACGGGUUCGAGUCCCGUACGGAUCG [C5G G48A A70U] is higher in yeast fitness: ≤ 0.5 for the first, 0.803 for the second.

GUUCGGUUGGCGUAAUGGUAACGCGUCUCCCACCUAAGGAGAAGACUGCGGGUUCGAGUCCCGUACGGAUCG [C5G U32A A70U] and GUUCGGUUGGCGUAAUGGUAACGCGUCACCCUCGUAAGGAGAAGAAUGCGGGUUCGAGUCCCGUACGGAACG [C5G U28A C34G C46A] cannot be ordered by yeast fitness: ≤ 0.5 for the first, ≤ 0.5 for the second.

With GUUCGGUUGGCGUAAUGGUAACGCGUCUCCCCCCUAAGGAGAAGGAUGCGGGUUCGAGUCCCGUACGGAACG [C5G U32C A45G C46A] the yeast fitness was 0.907.

— the RNAGym collection of RNA variant scans (doi:10.1126/science.aae0568)
